Results on five compounds are retold here after PMC4285304 (Journal of Thrombosis and Haemostasis, 2014).

Each structure is given as a SMILES string. Read-outs that look alike come from different tables or passages of the source.

The test system of series [1] is tissue factor-induced thrombin generation in normal human platelet-poor plasma. Description: Thrombin generation assay. The settings on record: for maximal increase in Cmax over baseline / maximal increase in ETP over baseline: absence of rhs-TM, lower concentration range, not significant; for Cmax increase vs. control / ETP increase vs. control: presence of rhs-TM 10 nmol L^−1; for IC50: normal human PPP. Format: biochemical. A digest of the protocol: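 Citrated blood (3.12%, 1/10 vol) came from unmedicated healthy donors; PPP was prepared at 1000× g for 20 min at room temperature. Individual-donor PPP was spiked with increasing test compound concentrations (3–948 or 3–1090 nmol L−1) or vehicle, with or without rhs-TM (final 10 nmol L−1). TF was 1.67 pmol L−1 and phospholipid 1.33 μmol L−1 (final). After 5 min at 37 °C, FluCa was added. Calibrated thrombogram gave Cmax and ETP; n = 8–12.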

Series [2] relates to thrombin generation in protein C-deficient human plasma. Description: Thrombin generation assay. Type of series: biochemical. The settings on record: absence or presence of rhs-TM. Put shortly: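 Lyophilised protein C-deficient human plasma was spiked with increasing test compound concentrations or vehicle, with or without rhs-TM (final 10 nmol L−1). Thrombin generation was triggered with TF 1.67 pmol L−1 and phospholipid 1.33 μmol L−1 (final), incubated 5 min at 37 °C, and started with FluCa (HEPES, CaCl2, fluorogenic substrate). Fluorescence was calibrated per sample; Cmax and ETP were derived; n = 3.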

The subject of series [3] is prothrombin fragment 1+2 generation in normal human platelet-poor plasma. Description: Prothrombin fragment 1+2. The settings on record: for F1+2 increase: same concentration range as by the CAT method (melagatran 119–474, dabigatran 136–545 nmol L^−1); for IC50: read-out: F1+2 generation IC50, normal human PPP. Format: biochemical.
Series [4] deals with prothrombin fragment 1+2 generation in protein C-deficient human plasma. Description: Prothrombin fragment 1+2. Type of series: biochemical. Conditions: presence of TM. A digest of the protocol: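 Protein C-deficient human plasma was spiked with test compound (increasing concentrations) or vehicle plus rhs-TM (final 10 nmol L−1), then defibrinated with PefablocFG (final 6 mg mL−1). The CAT-type TF/phospholipid trigger was used, started with Fluo-buffer (HEPES, CaCl2, 5% DMSO, no substrate) and stopped after 12 min with PPACK (final 10 μmol L−1). Samples went into EDTA (final 100 mmol L−1) at 4 °C and were stored at −20 °C. F1+2 was measured by ELISA.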

Series [5] concerns thrombin–antithrombin (TAT) complex. Description: Tissue factor-induced hypercoagulability in rats: plasma TAT levels. Format: in vivo. Conditions: rat; for effect on TF-induced increase in TAT levels: 0.3 mg kg^−1 i.v., 10 minutes after TF 8 mg kg^−1.
Series [6] concerns plasma fibrinogen. Description: Tissue factor-induced hypercoagulability in rats: fibrinogen levels. Format: in vivo. Conditions: rat.
Series [7] deals with platelet count. Description: Tissue factor-induced hypercoagulability in rats: platelet count. Type of series: in vivo. The settings on record: rat.
Series [8] concerns activated partial thromboplastin time. Description: Activated partial thromboplastin time. Type of series: in vivo. The settings on record: rat, 15 minutes after drug, 10 minutes after TF. A digest of the protocol: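 Male Wistar rats (227–273 g) were fasted overnight and anaesthetised with i.p. pentobarbital-Na (80–100 mg kg−1). Test compound in 0.9% NaCl (0.001–0.3 mg kg−1) or vehicle (1 mL kg−1) was given i.v., then 5 min later recombinant TF (8 mg kg−1) or vehicle (sham) was given as a slow i.v. bolus. Citrated aortic blood was drawn 10 min after TF. APTT was measured on PPP by ball coagulometer, as fold over baseline; n = 10.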

The nature of series [9]: Plasma concentrations of rivaroxaban and melagatran in rats. Type of series: in vivo. Conditions: rat, 15 minutes after drug, 10 minutes after TF.
The subject of series [10] is thrombin bound to TM. Conditions: cited from earlier work.
For series [11], the system named is prothrombin time. Description: Prothrombin time. Format: in vivo. Conditions: rat; for PT prolongation: 15 minutes after drug, 10 minutes after TF. Put shortly:
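Rats (male Wistar, 227–273 g) were fasted overnight and anaesthetised with i.p. pentobarbital-Na (80–100 mg kg−1). Test compound in PEG:H2O:glycerol (996:100:60 g), 0.001–0.3 mg kg−1, or vehicle (1 mL kg−1) was given i.v. After 5 min, TF (8 mg kg−1) or vehicle (sham) was given as a slow i.v. bolus. Citrated aortic blood was taken 10 min later. PT on PPP by ball coagulometer, expressed as fold over baseline; n = 10.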

The subject of series [12] is mortality of treated animals. Conditions: TF-induced hypercoagulation; cited from earlier work.
The mark [13] stands for this setting: read-out: Cmax IC50, peak thrombin generation, +TM (rhs-TM 10 nmol L^−1).
The mark [14] stands for this setting: read-out: Cmax IC50, peak thrombin generation, −TM (absence of rhs-TM).
Setting [15] is: read-out: ETP IC50, endogenous thrombin potential, +TM (rhs-TM 10 nmol L^−1).
The mark [16] stands for this setting: read-out: ETP IC50, endogenous thrombin potential, −TM (absence of rhs-TM).
Where [17] appears, read: presence of rhs-TM 10 nmol L^−1.
[18] abbreviates: melagatran at 119–474 nmol L^−1.
Where [19] appears, read: whole dose range tested (0.001–0.3 mg kg^−1 i.v.).

Regarding `[H]/N=C(/N)c1ccc(NCc2nc3cc(C(=O)N(CCC(=O)O)c4ccccn4)ccc3n2C)cc1` [Dabigatran], in [1], the “maximal increase in Cmax over baseline” value stood at 11%. Also, the “maximal increase in ETP over baseline” value in [1] is on record as 5%. Also, the “Cmax increase vs. control” value in series [1] (dabigatran at 68–545 nmol L^−1) is 2.0–3.3 fold. Moreover, in series [1] (dabigatran at 136–545 nmol L^−1), the “ETP increase vs. control” value is 2.2–2.6 fold. The IC50 in series [1] (setting [13]) is greater than 1.09 µM; in series [1] (setting [14]), 0.976 ± 0.071 µM; in series [1] (setting [15]), greater than 1.09 µM; in [1] (setting [16]), 0.722 ± 0.044 µM; in [3] (absence of rhs-TM), 0.387 ± 0.063 µM. Further, the “increase in ETP or Cmax” value in [2] is recorded as “No increase”. For the same compound, the “F1+2 increase” value in series [3] (setting [17]) is recorded as 1.6–1.9 fold. For the same compound, the “generation of F1+2” value in series [4] is recorded as “concentration-dependently inhibited”.
For the compound `N=C(N)c1ccc(CNC(=O)[C@@H]2CCN2C(=O)[C@H](NCC(=O)O)C2CCCCC2)cc1` [Melagatran], in series [1], the “maximal increase in Cmax over baseline” value came out at 8%. Further, the “maximal increase in ETP over baseline” value in series [1] worked out at 6%. Moreover, the “Cmax increase vs. control” value in [1] (setting [18]) is 2.2–2.7 fold. The “ETP increase vs. control” value in series [1] (setting [18]) is 1.9–2.2 fold. Besides, the IC50 is greater than 0.95 µM in series [1] (setting [13]); 0.94 ± 0.079 µM in [1] (setting [14]); greater than 0.95 µM in series [1] (setting [15]); 0.732 ± 0.043 µM in [1] (setting [16]); 0.368 ± 0.04 µM in [3] (absence of rhs-TM). In series [2], the “increase in ETP or Cmax” value was “No increase”. Also, the “F1+2 increase” value in [3] (setting [17]) is 1.8–2.0 fold. The “generation of F1+2” value in series [4] is “concentration-dependently inhibited”. Further, the “TAT increase vs. TF control” value in series [5] (0.01 mg kg^−1 i.v., P < 0.01) is on record as 1.6 fold. For the same compound, the “effect on TF-induced increase in TAT levels” value in [5] was “reduced”. This compound also displayed a fibrinogen levels in series [6] (0.03 mg kg^−1 i.v., TF control 2.34 ± 0.08 g L^−1, P < 0.001) of 1.41 ± 0.20 g/L. Moreover, the platelet count in [7] (0.01 mg kg^−1 i.v., TF control 644 × 10^3 μL^−1) is 559000 µL⁻¹. Also, the APTT prolongation in [8] (0.001 mg kg^−1 i.v.) is on record as 1.26 ± 0.05 x-fold over baseline; in series [8] (0.003 mg kg^−1 i.v.) it was 1.34 ± 0.05 x-fold over baseline; in series [8] (0.01 mg kg^−1 i.v.) it was 1.68 ± 0.03 x-fold over baseline; in series [8] (0.03 mg kg^−1 i.v.), 2.17 ± 0.23 x-fold over baseline; in series [8] (0.1 mg kg^−1 i.v.) it was 2.08 ± 0.18 x-fold over baseline; in series [8] (0.3 mg kg^−1 i.v.), 3.11 ± 0.27 x-fold over baseline. Moreover, the values for the Plasma concentration in [9] (0.01 mg kg^−1 i.v.) and in series [9] (0.3 mg kg^−1 i.v.) were 0.0192 ± 0.0009 µg/mL and 0.5247 ± 0.0261 µg/mL, respectively. Besides, the “increase in the affinity of the thrombin inhibitor for the thrombin bound to TM” value in series [10] is “twofold increase”.
With `O=C(NC[C@H]1CN(c2ccc(N3CCOCC3=O)cc2)C(=O)O1)c1ccc(Cl)s1` [Rivaroxaban], the IC50 in series [1] (setting [13]) worked out at 0.044 ± 0.006 µM; in series [1] (setting [14]), 0.066 ± 0.005 µM; in series [1] (setting [15]), 0.057 ± 0.008 µM; in series [1] (setting [16]) it was 0.697 ± 0.106 µM; in series [3] (absence of rhs-TM), 0.012 ± 0.007 µM; in [3] (setting [17]), 0.014 ± 0.007 µM. Moreover, the “generation of F1+2” value in [4] is on record as “concentration-dependently inhibited”. For the same compound, the “effect on TF-induced increase in TAT levels” value in [5] is “complete inhibition”. In addition, the fibrinogen concentration entry in series [6] (setting [19]) is reported as “not affected”. Further, in series [7] (setting [19]), the platelet count result is given as “not affected”. In addition, the PT prolongation in [11] (0.001 mg kg^−1 i.v.) turned out to be 1.00 ± 0.04 x-fold over baseline; in series [11] (0.003 mg kg^−1 i.v.), 1.02 ± 0.02 x-fold over baseline; in series [11] (0.01 mg kg^−1 i.v.) it was 0.96 ± 0.02 x-fold over baseline; in series [11] (0.03 mg kg^−1 i.v.), 1.03 ± 0.02 x-fold over baseline; in [11] (0.1 mg kg^−1 i.v.), 1.26 ± 0.06 x-fold over baseline; in [11] (0.3 mg kg^−1 i.v.), 1.92 ± 0.05 x-fold over baseline. Besides, in series [11] (dose range 0.001–0.3 mg kg^−1 i.v.), the “prolongation of PT over the dose range” value is recorded as 1.0–1.9 fold over baseline.
With `N=C(N)NCCCNC(=O)[C@@H]1CCCCN1C(=O)[C@@H](CC1CCCCC1)NCC(=O)O` [inogatran], the “increase in the affinity of the thrombin inhibitor for the thrombin bound to TM” value in [10] is recorded as “twofold increase”.
With `CCOC(=O)CN[C@@H](C(=O)N1CC[C@H]1C(=O)NCc1ccc(/C(N)=N\O)cc1)C1CCCCC1` [ximelagatran], in [12], the “mortality rate, dose-dependent” value was “up to 67%” and the “mortality rate, time-dependent” value was no more than 88%.
